Among the data in ChEMBL document CHEMBL2151014, “Facile water promoted synthesis of 1,2,3-triazolyl dihydropyrimidine-2-thione hybrids - highly potent antibacterial agents” (2012) are MIC99 values, retold here.

Converted amounts (≈) assume the structure as drawn. The source made the active and inactive calls. The calls are words filed in the database; no cut-off is given here.

In the first test the test system is Pseudomonas aeruginosa. In words: Antibacterial activity against Pseudomonas aeruginosa after 48 hrs by well diffusion assay. It counts as functional.
Conditions: not given
The procedure, abridged: (§1)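 Clinical isolates identified biochemically; maintained on yeast extract–peptone–NaCl agar, pH 7.2, at 28 ± 2 °C. About 1 mL inoculum mixed into molten nutrient agar and poured. A central 5 mm well was cut and filled with 50 μL of compound in 10% DMSO, filter-sterilized, at various concentrations. 10% DMSO served as control. Inhibition zones were read after 48 h at room temperature.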
`COc1ccc(C2C=C(c3nnn(Cc4ccccc4)c3C)NC(=S)N2)cc1` (configuration not stated) registered an MIC99 of 10 µg/mL (≈ 25.5 µM).
Still for that read-out and setting: the result for `Cc1c(C2=CC(c3ccc(F)cc3)NC(=S)N2)nnn1Cc1ccccc1` (configuration not stated) reads 130 µg/mL (≈ 343 µM); that for `Cc1c(C2=CC(c3cccc(Br)c3)NC(=S)N2)nnn1Cc1ccccc1` (configuration not stated), 24 µg/mL (≈ 54.5 µM).
Same read-out and setting: the same measure for `COc1ccc(C2C=C(c3nnn(Cc4ccccc4)c3C)NC(=S)N2)c(OC)c1` (configuration not stated): “inactive”; for `Cc1c(C2=CC(c3ccccc3)NC(=S)N2)nnn1Cc1ccccc1` (configuration not stated): 12 µg/mL (≈ 33.2 µM).
Same read-out and setting: the same measure for `Cc1ccc(C2C=C(c3nnn(Cc4ccccc4)c3C)NC(=S)N2)cc1` (configuration not stated): 10 µg/mL (≈ 26.6 µM); for `Cc1c(C2=CC(c3ccc(Cl)cc3Cl)NC(=S)N2)nnn1Cc1ccccc1` (configuration not stated): “inactive”.
As to `CN(C)[C@@H]1C(O)=C(C(N)=O)C(=O)[C@@]2(O)C(O)=C3C(=O)c4c(O)cccc4[C@@](C)(O)[C@H]3C[C@@H]12` [TETRACYCLINE], the MIC99 was determined as 10 µg/mL (≈ 22.5 µM).
On the same count and under the same terms, the same measure for `Cc1c(C2=CC(c3ccc(Br)cc3)NC(=S)N2)nnn1Cc1ccccc1` (configuration not stated): 100 µg/mL (≈ 227 µM); for `Cc1c(C2=CC(c3ccccc3Br)NC(=S)N2)nnn1Cc1ccccc1` (configuration not stated): “inactive”; for `Cc1ccccc1C1C=C(c2nnn(Cc3ccccc3)c2C)NC(=S)N1` (configuration not stated): 18 µg/mL (≈ 47.9 µM).
The same measure, in the same setting: the same measure for `Cc1c(C2=CC(c3ccc(Cl)cc3)NC(=S)N2)nnn1Cc1ccccc1` (configuration not stated): 9 µg/mL (≈ 22.7 µM).
Still for that read-out and setting: the result for `Cc1c(C2=CC(c3ccc([N+](=O)[O-])cc3)NC(=S)N2)nnn1Cc1ccccc1` (configuration not stated) reads 20 µg/mL (≈ 49.2 µM).

The test system of a further test is Staphylococcus aureus. In words: Antibacterial activity against Staphylococcus aureus after 48 hrs by well diffusion assay. It counts as functional.
Conditions: not given
The essentials: as §1
For the compound `COc1ccc(C2C=C(c3nnn(Cc4ccccc4)c3C)NC(=S)N2)cc1` (configuration not stated), the MIC99 result is “inactive”.
Same read-out and setting: the same measure for `Cc1c(C2=CC(c3ccc(F)cc3)NC(=S)N2)nnn1Cc1ccccc1` (configuration not stated): 85 µg/mL (≈ 224 µM).
The same measure, in the same setting: the same measure for `Cc1c(C2=CC(c3cccc(Br)c3)NC(=S)N2)nnn1Cc1ccccc1` (configuration not stated): 22 µg/mL (≈ 50 µM).
On the same count and under the same terms, the result for `COc1ccc(C2C=C(c3nnn(Cc4ccccc4)c3C)NC(=S)N2)c(OC)c1` (configuration not stated) reads “inactive”.
With `Cc1c(C2=CC(c3ccccc3)NC(=S)N2)nnn1Cc1ccccc1` (configuration not stated), the MIC99 worked out at 10 µg/mL (≈ 27.7 µM).
`Cc1ccc(C2C=C(c3nnn(Cc4ccccc4)c3C)NC(=S)N2)cc1` (configuration not stated) had an MIC99 of 8 µg/mL (≈ 21.3 µM).
On the same count and under the same terms, the same measure for `Cc1c(C2=CC(c3ccc(Cl)cc3Cl)NC(=S)N2)nnn1Cc1ccccc1` (configuration not stated): 43 µg/mL (≈ 99.9 µM).
On the same count and under the same terms, the same measure for `CN(C)[C@@H]1C(O)=C(C(N)=O)C(=O)[C@@]2(O)C(O)=C3C(=O)c4c(O)cccc4[C@@](C)(O)[C@H]3C[C@@H]12` [TETRACYCLINE]: 10 µg/mL (≈ 22.5 µM); for `Cc1c(C2=CC(c3ccc(Br)cc3)NC(=S)N2)nnn1Cc1ccccc1` (configuration not stated): 95 µg/mL (≈ 216 µM); for `Cc1c(C2=CC(c3ccccc3Br)NC(=S)N2)nnn1Cc1ccccc1` (configuration not stated): “inactive”.
Still for that read-out and setting: the result for `Cc1ccccc1C1C=C(c2nnn(Cc3ccccc3)c2C)NC(=S)N1` (configuration not stated) reads 37 µg/mL (≈ 98.5 µM); that for `Cc1c(C2=CC(c3ccc(Cl)cc3)NC(=S)N2)nnn1Cc1ccccc1` (configuration not stated), 10 µg/mL (≈ 25.3 µM).
Compound `Cc1c(C2=CC(c3ccc([N+](=O)[O-])cc3)NC(=S)N2)nnn1Cc1ccccc1` (configuration not stated) yielded an MIC99 of 20 µg/mL (≈ 49.2 µM).

For another test, the system named is Streptococcus pneumoniae. As to the kind of experiment: Antibacterial activity against Streptococcus pneumoniae after 48 hrs by well diffusion assay. It counts as functional.
Conditions: not given
The essentials: as §1
Regarding `COc1ccc(C2C=C(c3nnn(Cc4ccccc4)c3C)NC(=S)N2)cc1` (configuration not stated), the MIC99 turned out to be 40 µg/mL (≈ 102 µM).
The same measure, in the same setting: the result for `Cc1c(C2=CC(c3ccc(F)cc3)NC(=S)N2)nnn1Cc1ccccc1` (configuration not stated) reads 100 µg/mL (≈ 264 µM); that for `Cc1c(C2=CC(c3cccc(Br)c3)NC(=S)N2)nnn1Cc1ccccc1` (configuration not stated), 35 µg/mL (≈ 79.5 µM).
The same measure, in the same setting: the result for `COc1ccc(C2C=C(c3nnn(Cc4ccccc4)c3C)NC(=S)N2)c(OC)c1` (configuration not stated) reads 42 µg/mL (≈ 99.6 µM); that for `Cc1c(C2=CC(c3ccccc3)NC(=S)N2)nnn1Cc1ccccc1` (configuration not stated), 19 µg/mL (≈ 52.6 µM); that for `Cc1ccc(C2C=C(c3nnn(Cc4ccccc4)c3C)NC(=S)N2)cc1` (configuration not stated), 16 µg/mL (≈ 42.6 µM).
The same measure, in the same setting: the result for `Cc1c(C2=CC(c3ccc(Cl)cc3Cl)NC(=S)N2)nnn1Cc1ccccc1` (configuration not stated) reads 25 µg/mL (≈ 58.1 µM).
Consider `CN(C)[C@@H]1C(O)=C(C(N)=O)C(=O)[C@@]2(O)C(O)=C3C(=O)c4c(O)cccc4[C@@](C)(O)[C@H]3C[C@@H]12` [TETRACYCLINE], for which the MIC99 amounted to 20 µg/mL (≈ 45 µM).
The same measure, in the same setting: the same measure for `Cc1c(C2=CC(c3ccc(Br)cc3)NC(=S)N2)nnn1Cc1ccccc1` (configuration not stated): 44 µg/mL (≈ 99.9 µM); for `Cc1c(C2=CC(c3ccccc3Br)NC(=S)N2)nnn1Cc1ccccc1` (configuration not stated): 33 µg/mL (≈ 74.9 µM); for `Cc1ccccc1C1C=C(c2nnn(Cc3ccccc3)c2C)NC(=S)N1` (configuration not stated): 19 µg/mL (≈ 50.6 µM).
The same measure, in the same setting: the same measure for `Cc1c(C2=CC(c3ccc(Cl)cc3)NC(=S)N2)nnn1Cc1ccccc1` (configuration not stated): 10 µg/mL (≈ 25.3 µM); for `Cc1c(C2=CC(c3ccc([N+](=O)[O-])cc3)NC(=S)N2)nnn1Cc1ccccc1` (configuration not stated): 20 µg/mL (≈ 49.2 µM).

The test system of a further test is Salmonella typhi. In words: Antibacterial activity against Salmonella typhi after 48 hrs by well diffusion assay. As to conditions: Salmonella enterica.
In turn, `Cc1c(C2=CC(c3cccc(Br)c3)NC(=S)N2)nnn1Cc1ccccc1` (configuration not stated) gave an MIC99 of 90 µg/mL (≈ 204 µM).
The same measure, in the same setting: the same measure for `COc1ccc(C2C=C(c3nnn(Cc4ccccc4)c3C)NC(=S)N2)c(OC)c1` (configuration not stated): 32 µg/mL (≈ 75.9 µM).
Still for that read-out and setting: the same measure for `Cc1c(C2=CC(c3ccccc3)NC(=S)N2)nnn1Cc1ccccc1` (configuration not stated): 18 µg/mL (≈ 49.8 µM); for `Cc1ccc(C2C=C(c3nnn(Cc4ccccc4)c3C)NC(=S)N2)cc1` (configuration not stated): 13 µg/mL (≈ 34.6 µM); for `CN(C)[C@@H]1C(O)=C(C(N)=O)C(=O)[C@@]2(O)C(O)=C3C(=O)c4c(O)cccc4[C@@](C)(O)[C@H]3C[C@@H]12` [TETRACYCLINE]: 15 µg/mL (≈ 33.8 µM).
Regarding `Cc1c(C2=CC(c3ccc(Br)cc3)NC(=S)N2)nnn1Cc1ccccc1` (configuration not stated), the MIC99 came to 120 µg/mL (≈ 272 µM).
Still for that read-out and setting: the result for `Cc1ccccc1C1C=C(c2nnn(Cc3ccccc3)c2C)NC(=S)N1` (configuration not stated) reads 25 µg/mL (≈ 66.6 µM).
Same read-out and setting: the result for `Cc1c(C2=CC(c3ccc(Cl)cc3)NC(=S)N2)nnn1Cc1ccccc1` (configuration not stated) reads 20 µg/mL (≈ 50.5 µM); that for `Cc1c(C2=CC(c3ccc([N+](=O)[O-])cc3)NC(=S)N2)nnn1Cc1ccccc1` (configuration not stated), 80 µg/mL (≈ 197 µM).

Still in this test, the particulars now being: Salmonella enterica subsp. enterica serovar Typhi.
For the compound `COc1ccc(C2C=C(c3nnn(Cc4ccccc4)c3C)NC(=S)N2)cc1` (configuration not stated), the MIC99 result is “inactive”.
The same measure, in the same setting: the result for `Cc1c(C2=CC(c3ccc(F)cc3)NC(=S)N2)nnn1Cc1ccccc1` (configuration not stated) reads “inactive”; that for `Cc1c(C2=CC(c3ccc(Cl)cc3Cl)NC(=S)N2)nnn1Cc1ccccc1` (configuration not stated), “inactive”; that for `Cc1c(C2=CC(c3ccccc3Br)NC(=S)N2)nnn1Cc1ccccc1` (configuration not stated), “inactive”.
